The whole screen tested about 340,000 compounds, of which about 1,100 (0.32%) were called active.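 How the source made its calls: active means inhibition above a set limit, near 3 SD of compounds lacking own fluorescence (cut at about 54% in these data); inactive means the rest.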 The list comes from a sample in which actives are over-represented; it also holds similar structures and randomly drawn compounds.

The test deals with beta-arrestin 1 C-terminal peptide binding to AP2 beta2-adaptin appendage (human). Description: blockers of arrestin peptide association with AP2 adaptin – biochemical, GPCR trafficking, flow cytometry, primary screen (AID 504490).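 Further: plate controls were DMSO wells for no effect and 5 µM unlabelled arrestin peptide for full effect.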 The settings on record: FITC-arrestin peptide / GST-AP2 beads, at 10 µM, hits give high values, AP2 beta2 appendage carries R879A mutation. A digest of the protocol: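 System: GST-AP2 R879A bound to glutathione beads, E. coli-expressed. Also added: 50 nM FITC-arrestin peptide. Schedule: compound with beads 12 min RT, then probe 1 h RT. Signal: bead flow cytometry, FITC channel. Read-out basis: percent response.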
(A flow cytometer gives signals particle by particle.)
Regarding `CC(C)Nc1ncnc2c1nnn2Cc1ccccc1`, the inhibition is -0.65% (inactive).

For the compound `CN1CCN(S(=O)(=O)c2ccc(NC(=O)C3CCCO3)cc2)CC1` (stereo not given), the inhibition is -5.38% (inactive).

Regarding `CCC(=O)Nc1nc2ccccc2n1Cc1ccccc1C`, the inhibition was 69.6% (active).

Regarding `CC(NC(=O)COC(=O)c1cc(=O)[nH]c2ccccc12)c1ccccc1` (stereo not given), the inhibition was 11.9% (inactive).

Turning to `CC(C)c1nnc(NC(=O)CCC(=O)N2CCN(c3cccc(Cl)c3)CC2)s1`, the inhibition was 59.1% (active).

`CCOc1ccccc1-c1cc(C(=O)N/N=C(\C)c2cccnc2)c2ccccc2n1`: the inhibition is -0.49% (inactive).

With `S=C(Nc1cccnc1)Nc1ccccn1`, the inhibition is 3.47% (inactive).

In the case of `S=c1ccc2ccccc2[nH]1`, the inhibition was -7.56% (inactive).

`Cc1ccc(NC(=O)CN2C(=O)NC(C)(c3ccc(Cl)cc3)C2=O)c(Br)c1` (stereo not given): the inhibition was -0.27% (inactive).

For the compound `O=C(OCc1nc2ccccc2[nH]1)C1CCCCC1`, the inhibition is -0.04% (inactive).

Regarding `CSCC[C@H](NC(=O)N1CCn2c1nc1ccccc12)C(=O)NC1CCCCC1`, the inhibition was -6.82% (inactive).

Take `Cc1ccc(NC(=S)Nc2ccc(F)cc2)cc1`: the inhibition is 2.86% (inactive).

In the case of `Cc1ccc(N(Cc2ccc(C(=O)Nc3ccccc3C(=O)NCc3ccco3)cc2)S(C)(=O)=O)cc1C`, the inhibition is -0.75% (inactive).

On to `Oc1ccc(C2Nc3cccc4cccc(c34)N2)cc1`, for which the inhibition is 56.2% (active).

For `CC(Oc1ccccc1)C(=O)Nc1c2c(nn1-c1ccccc1)CS(=O)C2` (stereo not given), the inhibition was 4.67% (inactive).

Regarding `O=C(NNc1cc(Cl)cc(Cl)c1)c1c(F)cccc1Cl`, the inhibition was -11.9% (inactive).

Regarding `Cc1ccc(S(=O)(=O)N2CCCCC2)cc1NC(=O)CCNC(=O)c1ccccc1`, the inhibition was 2.03% (inactive).

In the case of `COc1ccccc1NC(=O)c1c(Br)cnn1C`, the inhibition is 6.15% (inactive).

Take `Cn1c(=O)c([N+](=O)[O-])c(Oc2ccccc2)c2ccccc21`: the inhibition is 54.9% (active).

Turning to `CCN(CC(=O)NCc1ccco1)S(=O)(=O)c1ccc(F)cc1`, the inhibition is 24.4% (inactive).

`CCOc1ccc(/C=C2\SC(=S)N(NC(=O)c3ccncc3)C2=O)cc1OC`: the inhibition is 18.7% (inactive).

In the case of `CC(C)c1ccc(NC(=S)NC2CC3C=CC2C3)cc1` (stereo not given), the inhibition is -12.9% (inactive).

Turning to `Cc1ccc(N2C(=O)C(NC(=O)c3c(F)cccc3F)(C(F)(F)F)C3=C2CC(C)(C)CC3=O)cc1` (stereo not given), the inhibition is 11.2% (inactive).

`C=CCO/N=C(\C)c1c(O)c(C)c(-c2ccccc2)n(-c2ccccc2)c1=O`: the inhibition is 32.4% (inactive).

In the case of `CCCc1ccc(-c2csc(NC(=O)Cc3cccs3)n2)cc1`, the inhibition is 86.3% (active).

As to `CCOc1ccc(C(C)=O)cc1COC(=O)CN1C(=O)NC2(CCCC2)C1=O`, the inhibition is 3.04% (inactive).

Turning to `COC(=O)c1ccc(CSc2nc3ccccc3c(=O)n2-c2cccc(OC)c2)o1`, the inhibition was 5.8% (inactive).

Consider `Cc1ccc(S(=O)(=O)/N=C(/Nc2ccccn2)c2ccc(Cl)cc2)cc1`, for which the inhibition was 70.7% (active).

`COC(=O)C1=C(C(=O)OC)C2(OC1c1ccc(Br)cc1)C(=O)c1ccccc1C2=O` (stereo not given): the inhibition was 7.98% (inactive).

On to `O=C(CCCNS(=O)(=O)c1cccc2nsnc12)NCCN1CCN(c2ccccc2F)CC1`, for which the inhibition was 5.08% (inactive).

Regarding `O=C(NCCN1CCOC1=O)C1CCC(=O)N(CCc2ccc(Cl)cc2)C1` (stereo not given), the inhibition was -10.1% (inactive).

Consider `O=C1C(Cl)=C(Oc2ccccc2)C(=O)c2ccccc21`, for which the inhibition was 55.1% (active).

`COc1ccc(S(=O)(=O)Nc2cccc3c2O[C@H](CN(C)S(=O)(=O)c2ccc(OC)cc2)[C@@H](C)CN([C@H](C)CO)C3=O)cc1`: the inhibition was -15.4% (inactive).

Consider `NC(=O)c1ccc(Nc2ccc3c(c2)CCC3)c([N+](=O)[O-])c1`, for which the inhibition is 38.4% (inactive).

Regarding `Cc1ccc(OCCCCc2c(C)n[nH]c2C)cc1`, the inhibition is 65.1% (active).

As for `CCC1(CC)NC(=O)N(CC(=O)OCC(=O)NC(=O)c2ccccc2)C1=O`, the inhibition is 5.01% (inactive).

As to `O=C(CSc1nnc(COc2ccc(Cl)cc2)n1Cc1ccco1)N1CCNC1=O`, the inhibition was -11.3% (inactive).

`O=C(NCc1ccco1)c1cc2sccc2n1Cc1ccc(F)cc1`: the inhibition is 1.12% (inactive).

As for `COc1ccc(CNCCCn2cnc3c(OCc4ccccc4)ncnc32)cc1`, the inhibition was 3.96% (inactive).

On to `CC(C)C1C2=C(CC(C)(C)CC2=O)ON1c1ccccc1` (stereo not given), for which the inhibition is 14.7% (inactive).

Consider `Cc1cc(/C=C2/SC(=O)N(CC(=O)N3CCCC3)C2=O)c(C)n1C`, for which the inhibition was -9.22% (inactive).

As to `COCCNC(=O)c1snc2ccc(Cl)cc12`, the inhibition is 2.57% (inactive).

`COc1cccc(-n2c(SCC(=O)NC3CCS(=O)(=O)C3)nc3ccccc3c2=O)c1` (stereo not given): the inhibition is -2.41% (inactive).

With `NS(=O)(=O)c1ccc2nc(NC(=O)CS(=O)(=O)c3ccc(F)cc3)sc2c1`, the inhibition was 3.77% (inactive).

With `CCc1cccc(C)c1NC(=S)N(CCCN1CCN(C)CC1)Cc1cccs1`, the inhibition is -5.26% (inactive).

On to `C=C1c2cccc(OC)c2O[C@H](C(=O)OCC)[C@@H]1CCCCCC`, for which the inhibition is -3.22% (inactive).

In the case of `CCOc1ccc(/C=N/OCC(=O)NCc2cccs2)cc1`, the inhibition was -13.4% (inactive).

On to `CCc1nnc(NC(=O)CCC(=O)N2CCN(c3cc(C)ccc3C)CC2)s1`, for which the inhibition was 27.2% (inactive).

For the compound `Cc1ccc(S(=O)(=O)N2CCN(C(=O)N3CCOCC3)CC2)c(C)c1`, the inhibition was 17.1% (inactive).

With `COc1ccc(C2NC(=O)c3ccccc3N2)cc1` (stereo not given), the inhibition is 26.1% (inactive).

In the case of `COC(=O)CN1C(=O)[C@H]2[C@@H](/C=C/c3ccccc3)N3C(=O)CN(Cc4ccccc4)C(=O)[C@@]3(Cc3ccccc3)[C@H]2C1=O`, the inhibition was -5.14% (inactive).

As for `Brc1cc(/C=N/n2cnnc2)oc1Br`, the inhibition was 1.91% (inactive).

Turning to `CC(C)C[C@H](NC(=O)N1CCn2c1nc1ccccc12)C(=O)NC1CC1`, the inhibition was 60.8% (active).

For the compound `CCOc1ccc(C(=O)NC2CCN(S(=O)(=O)CC)CC2)cc1`, the inhibition was 2.75% (inactive).

As to `Cc1cccc(N2CCN(c3ccc(NC(=O)/C=C\C(=O)O)cc3)CC2)c1`, the inhibition is 15.9% (inactive).

`O=S(=O)(c1ccccc1)N(Cc1cccc(F)c1)c1ccccc1`: the inhibition was 6.33% (inactive).

As for `CC(NC(=O)c1cc2cc(Cl)ccc2oc1=N)c1ccccc1` (stereo not given), the inhibition was 56% (active).

Take `Cc1cccc(NC(=O)C2CCCN(C(=O)Nc3ccc(F)cc3)C2)c1C` (stereo not given): the inhibition was 25% (inactive).

For `Cc1cccc(NC(=S)NC(=O)c2ccc(Br)o2)c1`, the inhibition was 61.8% (active).

As for `CC(CN1CCCCC1)OC(=O)c1ccccc1Cl` (stereo not given), the inhibition was 84.6% (active).

In general, inhibition refers to the relative decrease from the control value, in per cent.

These data come from PubChem BioAssay AID504490 (NMMLSC, 2011).
